High-throughput results (PubChem)
HTR1E antagonist – blocks the human 5-HT1E serotonin receptor. P28566. CHO 5-HT1E Ga15 NFAT-bla reporter, FRET, antagonist. inhibition, % at 6 µM. 65,000 tested, 0.99% active;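 active = inhibition above a set limit, the mean inhibition across every tested compound plus 3 SD, cut at about 29% in these data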;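 also: signal is the 460 over 535 nm emission ratio of beta-lactamase substrate; 0% = agonist plus DMSO wells and 100% = wells without agonist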
HTR1A agonist – 5-HT1a (human) receptor agonism | P08908 | CHO 5-HT1a Ga15 NFAT-bla reporter, FRET ratio; 0% basal, 100% maximal reference agonist | activation, % at 10 µM | 65,000 tested, 0.56% active;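 active = activation above the screen-wide mean activation plus 3 SD, cut at about 19% in these data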;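 also: 0% = DMSO wells and 100% = 5-CT at EC100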
5HT1E ag – activates the human 5-HT1E serotonin receptor. AID 574. P28566. activation, % at 6 µM. 65,000 tested, 0.69% active. CHO 5-HT1E Ga15 NFAT-bla reporter, FRET; 0% DMSO wells, 100% control agonist wells;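 active = activation above a set limit, the screen-wide mean activation plus 3 SD, cut at about 8.5% in these data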;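 also: 100% = positive control agonist at 1 µM giving full maximal response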
5-HT1A blocker – 5-HT1a (human) receptor antagonism. P08908. CHO 5-HT1a Ga15 NFAT-bla reporter, antagonist mode. inhibition, % at 10 µM. 62,000 tested, 0.68% active;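 active = inhibition above the mean of all tested compounds plus 3 SD, cut at about 43% in these data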;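 also: receptor stimulated by 5-CT agonist at 100 nM near EC80; beta-lactamase reporter measured by ratiometric fluorescence of a cleavable substrate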
S1P3 agonist – S1P3 (human) receptor agonism. Q99500. S1P3 NFAT-BLA reporter cells, FRET ratio; relative to 1 µM S1P, basal subtracted. activation, % at 4.5 µM. 60,000 tested, 0.1% active. AID 373;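 active = activation above the screen-wide mean plus 3 SD, cut at about 4.5% in these data, passing the limit was not always enough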
Target sequence (Q99500 whole entry, looked up): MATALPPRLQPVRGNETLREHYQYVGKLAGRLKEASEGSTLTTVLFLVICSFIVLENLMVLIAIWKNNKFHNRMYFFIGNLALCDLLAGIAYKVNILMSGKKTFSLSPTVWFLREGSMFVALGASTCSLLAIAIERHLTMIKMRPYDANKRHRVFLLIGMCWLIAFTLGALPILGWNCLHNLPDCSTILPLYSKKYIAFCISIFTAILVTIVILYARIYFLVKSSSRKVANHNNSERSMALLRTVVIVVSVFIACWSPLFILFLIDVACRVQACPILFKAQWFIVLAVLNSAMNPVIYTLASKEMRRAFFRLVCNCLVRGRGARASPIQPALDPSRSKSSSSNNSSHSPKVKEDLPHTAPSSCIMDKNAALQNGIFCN
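Benchmarks: high control 1 µM S1P / System: stable CHO line with human S1P3, Gα16, NFAT-BLA reporter / Dosing: single compound concentration, 4.5 µM final / Timing: 4 h compound at 37 °C, 2 h substrate at RT / Measured by: FRET β-lactamase substrate fluorescence, excitation 405 nm, 460/535 nm emission ratio, background-subtracted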
S1P1 ag pot – S1P1 (human) agonism or agonism potentiation; AID 449; P21453; 56,000 tested, 0.57% active; S1P1 CRE-bla cells, forskolin, beta-lactamase FRET, potentiator mode; S1P1 agonist co-added at EC20, 2 nM; 100% = saturating reference agonist, 0% = basal; activation, % at 9.5 µM;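 active = activation above a cutoff set at the mean activation of all tested compounds plus 3 SD, cut at about 54% in these data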;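 also: forskolin at 4 µM as EC80 and the EC20 agonist is SEW2871; 100% = SEW2871 at its EC100 plus forskolin at EC80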
An asterisk follows results filed as active; nt = no result shown. Compounds with a hit are over-represented: about 3% of the library has one in this group of screens.

SMILES | HTR1E antagonist | HTR1A agonist | 5HT1E ag | 5-HT1A blocker | S1P3 agonist | S1P1 ag pot
CCOc1cc(N2CCOCC2)c(OCC)cc1NC(=O)c1cc(-c2ccco2)nc2ccccc12 | 50.2* | 2.2 | 0.2 | 27.1 | nt | nt
CC(NC(=O)Nc1nnc(C(F)(F)F)s1)(C(F)(F)F)C(F)(F)F | 54.1* | 2.8 | -0.5 | nt | -8.4 | 79.6*
O=C(C1CCCN(S(=O)(=O)c2ccc(Br)s2)C1)N1CCCCCC1 (configuration not stated) | 1.8 | 36.6* | -1.1 | 5.7 | nt | nt
COc1ccc(NC(=O)Cn2cccc2)cc1Cl | 5.7 | 140.7* | -0.7 | 3.3 | 0.0 | 0.1
CCn1cc(C(=O)NCC(=O)OC)c2cc(OC)c(OC)cc2c1=O | 4.4 | 0.5 | -0.3 | 2.3 | nt | nt
CCOc1ccccc1C(=O)N1CCN(c2cccc(Cl)c2)CC1 | 69.8* | 0.3 | 0.7 | 69.7* | -1.4 | -12.3
CCC(=O)N1CCN(c2ccc(Cl)cc2NC(=O)c2ccc(Br)o2)CC1 | 13.2 | 1.2 | -0.1 | 27.4 | -0.6 | 1.3
CC(C)[C@H](NC(=O)OC(C)(C)C)c1nnc(SCC(=O)Nc2ccc(Br)cc2)o1 | 12.3 | -2.3 | 0.3 | 35.4 | -1.0 | 60.8*
Cc1cccc(N2CCN(C(=O)c3ccc(CS(=O)(=O)c4ccccc4C)o3)CC2C)c1 (configuration not stated) | 39.5* | 1.1 | 0.3 | 45.6* | -1.8 | 6.4
Cn1c(SCC(=O)NCc2ccccc2)nnc1C1CC1 | -1.5 | -2.2 | -1.1 | -5.0 | -0.9 | -4.4
COc1ccccc1C(=O)Nc1ccc(C(=O)O)cc1 | -8.7 | 74.0* | -0.2 | 0.4 | 0.3 | -22.7
COc1ccc2nc(SCC(N)=O)[nH]c2c1 | -5.4 | -1.7 | -1.1 | -4.2 | -0.7 | -16.2
S=c1[nH]nc(COc2ccc3c(c2)OCO3)n1-c1ccccc1 | -2.8 | -2.9 | 27.6* | 8.5 | -0.3 | -6.5
Oc1c(C(Nc2ccccn2)c2ccccn2)ccc2cccnc12 (configuration not stated) | 43.2* | -2.3 | 0.5 | 48.5* | 0.0 | 12.5
CCOC(=O)c1ccccc1NC(=O)Cn1c(-c2nonc2N)nc2ccccc21 | 74.4* | -2.1 | -1.6 | 79.7* | -2.2 | -19.0
C=CCn1c(=O)c2ccccc2n2c(SC(C)C(=O)Nc3nc(-c4ccccc4)cs3)nnc12 (configuration not stated) | 38.3* | 0.6 | 0.0 | 0.2 | -0.8 | 4.1
COc1cc(SC)ccc1C(=O)Nc1ccc2c(c1)OCCO2 | -4.0 | 0.5 | 0.1 | 25.5 | -0.9 | nt
Cc1cccc(-c2cc3nc4c(c(N5CCC6(CC5)OCCO6)n3n2)CCCC4)c1 | 14.7 | -3.4 | -0.2 | 8.1 | -0.4 | -10.9
CCOC(=O)C1=C(C)NC(=O)NC1c1ccc(OCC(=O)Nc2ccccc2)c(OC)c1 (configuration not stated) | -0.9 | 0.8 | 88.9* | 13.9 | -1.0 | 16.1
O=C(COc1ccc2ccccc2c1Br)Nc1ncn[nH]1 | -1.4 | -1.5 | 0.7 | -7.5 | 0.0 | nt
O=C(NCN1CCN(c2ccccc2F)CC1)c1ccccc1 | -2.0 | -2.0 | 10.3* | 14.6 | -0.5 | -0.7
CCOC(=O)CS(=O)(=O)c1nc(-c2ccc(F)cc2)cc(C(F)(F)F)n1 | 81.8* | -10.0 | 3.3 | 102.5* | -2.2 | -34.3
CC(=O)OC(/C(O)=C(\C#N)c1nc2ccccc2[nH]1)c1ccccc1 (configuration not stated) | 0.0 | 2.0 | 0.4 | -3.9 | 1.0 | -22.2
O=C(O)c1c(F)c(F)cc2ccccc12 | 1.3 | 0.8 | 0.8 | -4.0 | -0.7 | nt
c1cncc(-c2nc(N3CCCCCC3)c3ccccc3n2)c1 | 10.8 | 3.2 | 0.1 | 6.5 | -1.4 | -6.6
SMILES | HTR1E antagonist | HTR1A agonist | 5HT1E ag | 5-HT1A blocker | S1P3 agonist | S1P1 ag pot
CCC1CCCCN1C(=O)CSc1nnc(-c2c[nH]c3ccccc23)o1 (configuration not stated) | -130.9 | 1.4 | 1.0 | -14.2 | -0.8 | 78.7*
CCOC(=O)N1CCC(N2Cc3cccc(C(=O)O)c3C2=O)CC1 | -6.4 | 82.9* | 0.2 | -2.5 | -1.1 | -16.1
COc1cccc(-c2nn(C)c3sc(C(=O)Nc4ccc5c(c4)OCCO5)cc23)c1 | -13.2 | -1.0 | 0.9 | -3.8 | 0.8 | 21.5
Cc1cc(OCc2nn[nH]n2)c2c(C)c(Cc3ccccc3)c(=O)oc2c1 | -12.1 | 5.3 | -0.1 | -7.3 | -0.4 | -7.8
Cc1cc(C(=O)Nc2ccc(S(=O)(=O)Nc3nccs3)cc2)c(C)o1 | -3.4 | -3.6 | 0.6 | -5.1 | -0.3 | 10.2
CC(=O)c1ccc(NS(=O)(=O)Cc2ccccc2)cc1 | -3.8 | -0.2 | -0.2 | 3.7 | 0.0 | -15.8
COc1ccc(CN2CCN(c3ccccn3)CC2)c(OC)c1 | -6.3 | 0.4 | 10.8* | 4.0 | -1.4 | -25.2
COc1ccc(CC(=O)Nc2ccc(-c3noc(-c4cccc(OC)c4)n3)cc2)cc1 | -2.3 | 0.3 | -0.4 | -6.2 | -0.4 | -1.5
C=CCc1c(C)nc(SC(C)C)[nH]c1=O | 3.8 | -1.1 | 0.4 | -6.8 | -1.2 | nt
